Screens from PubChem.
Only some compounds are listed: those with a hit (about 1.6% of all), similar ones and a draw of the others.
HKDC1 inhibitor – HKDC1 (human) hexokinase inhibition | Q2TB90 | recombinant HKDC1, G6PDH/diaphorase resazurin coupled fluorescence | inhibition, % at 20 µM | actives 0.16% (n = 340,000);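 active means inhibition above about 35% when tested at 20 µM, limit read from the data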;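 further: plate controls were DMSO wells with enzyme for no effect and DMSO wells lacking enzyme for full effect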
Target sequence (Q2TB90 whole entry, looked up): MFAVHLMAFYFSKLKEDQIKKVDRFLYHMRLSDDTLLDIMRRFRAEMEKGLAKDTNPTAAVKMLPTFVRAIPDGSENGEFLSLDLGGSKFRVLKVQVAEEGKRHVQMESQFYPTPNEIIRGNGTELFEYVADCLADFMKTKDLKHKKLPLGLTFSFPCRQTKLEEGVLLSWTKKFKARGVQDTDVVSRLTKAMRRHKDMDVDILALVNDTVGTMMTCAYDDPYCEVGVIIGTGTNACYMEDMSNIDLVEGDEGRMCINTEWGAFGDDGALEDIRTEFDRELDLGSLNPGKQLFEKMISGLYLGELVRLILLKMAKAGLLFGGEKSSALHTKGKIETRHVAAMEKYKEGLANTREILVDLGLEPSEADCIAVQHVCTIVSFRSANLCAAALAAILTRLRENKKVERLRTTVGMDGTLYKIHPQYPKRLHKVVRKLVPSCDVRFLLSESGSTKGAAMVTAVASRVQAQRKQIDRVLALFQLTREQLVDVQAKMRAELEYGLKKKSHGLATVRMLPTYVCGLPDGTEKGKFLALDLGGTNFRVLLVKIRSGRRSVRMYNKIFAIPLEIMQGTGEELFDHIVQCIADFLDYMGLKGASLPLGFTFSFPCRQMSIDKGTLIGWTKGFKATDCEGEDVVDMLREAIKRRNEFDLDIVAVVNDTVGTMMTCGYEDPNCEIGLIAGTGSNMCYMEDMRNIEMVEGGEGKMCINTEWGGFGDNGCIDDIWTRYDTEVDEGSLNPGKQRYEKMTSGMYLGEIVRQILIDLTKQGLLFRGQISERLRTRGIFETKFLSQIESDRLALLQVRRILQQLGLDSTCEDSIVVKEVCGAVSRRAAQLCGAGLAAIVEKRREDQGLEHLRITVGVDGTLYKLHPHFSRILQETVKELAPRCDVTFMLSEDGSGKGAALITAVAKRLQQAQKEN
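System: Recombinant HKDC1 hexokinase | Amount: HKDC1 at 5 µg/mL | Reagent: Glucose with 1 mM ATP | Doses: Single 20 µM dose | Incubation: Reaction time 90 min, room temperature, protected from light | Signal: Coupled resazurin fluorescence, excitation 525 nm, emission 613 nm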
ATG4B inhibitor – blocks human ATG4B protease cleavage of LC3 substrate. actives 0.51% (n = 340,000). Q9Y4P1. ATG4B cleavage of LC3-PLA2, NBD-HPC fluorescence, 1 h. inhibition, % at 8.33 µM; in the data active means inhibition above about 40%
PKA-R1A act – PKA-R1A complex activation; P00514+P68181; PKA-R1A dissociation, Cy5-IP20 fluorescence polarization; scaled: DMSO 0%, 113 µM cGMP 100%; activation, % at 11.4 µM; actives 0.083% (n = 340,000);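 active means percent activation above the mean of all tested compounds plus 3 SD, cut at about 19% in these data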;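 further: higher means more PKAc released from R1A so a rise in polarization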
T cell HTS – T cell immune modulation candidate; response (vesicle binding), % at 7 µM; 2C CD8+ T cell-vesicle binding, flow cytometry; hits give low values; actives 0.068% (n = 330,000);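 active means response, share of CD8 T cells binding vesicles, and their 90th percentile fluorescence all below set limits, cut at about 80% in these data, passing the limit was not always enough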;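 further: values below 100% mean blocked vesicle binding to the CD8+ T cells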
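Assay system – 2C mouse CD8+ T cells · Also added – QL9-loaded Drosophila micro-vesicles · Timing – Cell–vesicle co-incubation 1.5 h at 37 °C, staining 20 min on ice · Signal – flow cytometry of vesicle-bound cells · Measure – percent CD8+ FL2 mean versus row control · Controls – Peptide-free naked vesicles (low) and QL9 vesicles with 0.7% DMSO vehicle (high)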
PKA-R2B act – activators of human PKA-R2B complex | activation, % at 11.4 µM | PKA-R2B holoenzyme dissociation, Cy5-IP20 fluorescence polarization; R2B truncated from residue 108, S112A mutant; 0% DMSO only, 100% 113 µM cGMP | actives 0.079% (n = 340,000) | P22694+P31323;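 active means activation above a cutoff set at the mean over all compounds plus 3 SD, cut at about 18% in these data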;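 further: higher means more holoenzyme dissociation and a rise in polarization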
PfGluPho inh – PfG6PD (Plasmodium falciparum) enzyme inhibition | PfGluPho enzyme, NADPH resazurin-diaphorase fluorescence | inhibition, % at 20 µM | actives 0.78% (n = 350,000) | AID 504690;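 active means inhibition reaching at least a set limit at 20 µM in the primary screen, cut at about 59% in these data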;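 further: 0% = DMSO wells with substrate and 100% = DMSO wells lacking glucose-6-phosphate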
PfGluPho conf – PfG6PD inhibition, single-dose confirmed | shares compounds with PfGluPho inh | recombinant PfGluPho, NADPH-diaphorase-resazurin fluorescence | inhibition, % at 20 µM | actives 34% (n = 2,400) | AID 504753;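 active means inhibition of at least 50% at 20 µM in any single replicate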;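 further: 0% = DMSO with substrate and 100% = DMSO lacking glucose-6-phosphate substrate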
Diaphorase 10uM – diaphorase inhibition or oxidation at 10 uM NADPH | shares compounds with PfGluPho inh | diaphorase-coupled resazurin reduction, fluorescence, NADPH 10 uM | inhibition, % at 20 µM | actives 39% (n = 820);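 active means average inhibition reaching 50% or more with the compound at 20 µM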;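 further: resorufin red fluorescence formed as diaphorase reduces resazurin using NADPH; 0% = DMSO with enzyme and 100% = DMSO without enzyme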
Diaphorase 30uM – diaphorase inhibition or oxidation at 30 uM NADPH. shares compounds with PfGluPho inh. Diaphorase/resazurin coupled assay, resorufin fluorescence. inhibition, % at 20 µM. actives 29% (n = 820);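 active means inhibition averaging 50% or more, tested at 20 µM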;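 further: 0% = DMSO with enzyme and 100% = DMSO wells lacking diaphorase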
* = called active by the depositor; . = no result given.

SMILES	HKDC1 inhibitor	ATG4B inhibitor	PKA-R1A act	T cell HTS	PKA-R2B act	PfGluPho inh	PfGluPho conf	others
CC(=O)N1CCN(c2ccc(NCc3cccc4ccccc34)cc2)CC1	8	-5	0	889	0	63*	24
Cc1cc(C)c2c(=O)n(CC(=O)Nc3ccc(Br)c(C)c3)sc2n1	6	-2	-3	132	-3	112*	80*	Diaphorase 10uM=-7;Diaphorase 30uM=-14
CC(=O)NS(=O)(=O)c1ccc(N=NN2CCCCCC2)cc1	-3	0	-9	145	-2	-4	.
Cc1ccccc1CCN(C(=O)c1csnn1)C(C(=O)NC1CCCC1)c1ccncc1 (stereo not drawn)	-3	-11	-5	700	9	-10	.
O=C(Oc1cncc(Cl)c1)c1ccco1	-1	-6	5	599	6	5	.
CCCCNC(=O)c1ccc2nc(-c3ccco3)c(-c3ccco3)nc2c1	19	12	3	170	-7	44	.
Cc1cc(NC(=O)/C=C/c2ccccc2)c(C(C)C)cc1O	-4	-15	1	306	14	-3	.
Cc1ccc(C(=O)N2CCN(c3ccc(NC(=S)NC(=O)Cc4ccccc4)cc3)CC2)cc1	-7	9	-2	0	-6	16	.
CC[C@]1(C(=O)OC)[C@H]2C(=O)N(Cc3ccccc3)C(=O)[C@H]2[C@H]2CN=C(SCC(=O)c3ccccc3)N21	4	-5	-1	.	-3	9	.
C[C@H](CO)N1C[C@H](C)[C@@H](CN(C)C(=O)Nc2ccc(C(F)(F)F)cc2)Oc2c(NC(=O)Nc3ccccc3)cccc2C1=O	-1	-18	5	178	-1	22	.
O=C(c1ccccc1)c1ccc(O)cc1O	1	-23	9	137	-2	-8	.
COc1ccc(C)cc1NC(=O)CCN1CCCC1	-3	0	-16	874	2	6	.
COc1ccc2nc3ccccc3nc2c1N	17	-5	-9	370	5	71*	14
Cc1ccc(NC(=O)CN(C)C(=O)C2CSC3(C)CCC(=O)N23)cc1 (stereo not drawn)	.	.	-8	.	-4	-11	.
C=CCN(CC=C)C(=S)NC(=O)c1ccc([N+](=O)[O-])cc1	-6	-4	-9	513	-16	86*	-7
COc1ccc2cc(CN(Cc3ccco3)C(=S)NCC3CCCO3)c(=O)[nH]c2c1 (stereo not drawn)	-5	-3	4	268	-20	67*	14
Brc1ccc(-n2cnc(-c3ccccc3)c2)cc1	2	0	0	221	7	17	.
CC(=O)Nc1ccc(C=NNc2ccc([N+](=O)[O-])cc2S(=O)(=O)Nc2ccccc2C(=O)O)cc1	5	34	-7	687	1	-23	.
CN(Cc1nccn1C)C(=O)CC1C(=O)NCCN1Cc1ccc(F)cc1Cl (stereo not drawn)	-3	0	0	246	8	-5	.
C#CCOCCOCCOCCNc1nc(N2CCN(C(=O)CCCCCCCCCCNC(=O)[C@H](CCCCN)n3cc(CCCC(=O)O)nn3)CC2)nc(N2CCN(C(=O)CCCCCCCCCCNC(=O)[C@H](CCCN=C(N)N)n3cc(C[C@@H](C)CC)nn3)CC2)n1	-10	37	-5	373	-8	30	.
CC(C)c1ccc(C2CC(=O)N3CN(Cc4ccco4)CSC3=C2C#N)cc1 (stereo not drawn)	17	5	-5	442	7	61*	16
CSCCC(NC(=O)c1ccco1)C(=O)Nc1ccncc1 (stereo not drawn)	-5	-2	4	263	-3	5	.
NNC(=O)CN1C(c2ccccc2Br)=Nc2ccc(Br)cc2C1c1ccccc1 (stereo not drawn)	0	-7	-2	537	10	88*	60*	Diaphorase 10uM=54*;Diaphorase 30uM=34
Cc1cc(C)c(C(=O)Nn2c(C)nc3ccccc3c2=O)cc1C	0	-4	2	372	-11	1	.
Cc1ccc2nc3sc(C(=O)N4CCOCC4)c(N)c3cc2c1	3	-9	4	478	-4	84*	52*	Diaphorase 10uM=61*;Diaphorase 30uM=40
SMILES	HKDC1 inhibitor	ATG4B inhibitor	PKA-R1A act	T cell HTS	PKA-R2B act	PfGluPho inh	PfGluPho conf	others
O=[N+]([O-])c1ccc(-c2c[nH]c(=S)[nH]2)cc1	-10	9	-9	501	0	64*	34
COc1ccc(NCc2cc3ccccc3[nH]c2=O)cc1	4	-4	-10	277	-3	25	.
Cc1ccc(S(=O)(=O)Oc2cccc(/C=N/n3cnnc3)c2)cc1	-1	-1	2	546	2	77*	37
CC(=O)Nc1cc([N+](=O)[O-])ccc1OCc1ccccc1	0	-3	-4	.	-6	72*	50*	Diaphorase 10uM=45;Diaphorase 30uM=37
Cc1ccc(-c2ccc(C(=O)NCc3ccc(Cl)cc3)o2)c2ccccc12	21	6	-1	470	-1	61*	4
CCN1/C(=C/C=C/C=C/C=C/c2sc3ccccc3[n+]2CC)Sc2ccccc21	25	37	-1	139	2	64*	96*	Diaphorase 10uM=34;Diaphorase 30uM=33
COc1ccccc1N(CC(=O)N1CCN(Cc2ccccc2)CC1)S(=O)(=O)c1ccccc1	.	.	-15	.	-8	6	.
CCOC(=O)c1c(C)[nH]c(C)c1C(=O)COC(=O)c1cc2ccccc2cc1O	0	12	5	259	-8	103*	5
S=c1[nH]nc(-c2ccc3ccccc3n2)n1-c1cc(Cl)cc(Cl)c1	17	-2	-10	66	-6	57	.
Cc1nn(-c2ccccc2Cl)c(Cl)c1/C=N/Nc1cccc(C(=O)O)c1	5	14	-5	458	-1	-21	.
COc1ccc(C(C#N)=C2C=CC(=NO)C=C2)cc1	12	4	-3	176	-9	61*	-10
O=C1C=CC2=C3c4cc(O)c(O)cc4CC3(O)COC2=C1O (stereo not drawn)	34	4	2	.	-4	81*	68*	Diaphorase 10uM=16;Diaphorase 30uM=22
COc1ccc2ccccc2c1C1CC(=O)N2CN(C3CCCCC3)CSC2=C1C#N (stereo not drawn)	14	-12	-4	847	-15	72*	65*	Diaphorase 10uM=-18;Diaphorase 30uM=-22
Cn1nc(C(=O)N2CCC(C(N)=O)CC2)c2c1-c1ccccc1SC2	-7	10	-1	501	-1	7	.
COc1ccc(C(=O)N/C(N)=N/c2nc3ccccc3o2)cc1	-3	-12	-11	275	-4	-1	.
COC1=C(Nc2ccc(C)cc2)C(=O)c2ccccc2C1=O	-1	21	9	142	7	-85	.
